From PubChem
In the library only some 1.8% were active in any assay of this set; here they are far more common.
Casp6 inh: caspase-6 (human) enzyme inhibition. P55212. purified caspase-6, Z-VEID-R110 cleavage fluorescence. inhibition, % at 12.5 µM. actives 0.53% (n = 350,000). AID 686996;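 active = mean inhibition across replicates at least about 35%, with every replicate also reaching that limit, limit read from the data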
LEDGF integ inh: blocks HIV-1 LEDGF/p75-dependent DNA integration; inhibition, % at 3.7 µM; TR-FRET IN-LEDGF/p75 DNA integration, Eu/Cy5; actives 0.64% (n = 370,000); AID 743269;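 active = inhibition above the screen-wide mean plus 3 SD, cut at about 13% in these data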;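 also: signal is the Cy5 over europium emission ratio at 671 and 618 nm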
MBD2 inh: inhibitors of human MBD2 binding to methylated oligonucleotide; Q9UBB5; TR-FRET; inhibition, % at 4.4 µM; actives 0.31% (n = 370,000); in the data active = inhibition above about 13%
Target sequence (Q9UBB5 whole entry, looked up): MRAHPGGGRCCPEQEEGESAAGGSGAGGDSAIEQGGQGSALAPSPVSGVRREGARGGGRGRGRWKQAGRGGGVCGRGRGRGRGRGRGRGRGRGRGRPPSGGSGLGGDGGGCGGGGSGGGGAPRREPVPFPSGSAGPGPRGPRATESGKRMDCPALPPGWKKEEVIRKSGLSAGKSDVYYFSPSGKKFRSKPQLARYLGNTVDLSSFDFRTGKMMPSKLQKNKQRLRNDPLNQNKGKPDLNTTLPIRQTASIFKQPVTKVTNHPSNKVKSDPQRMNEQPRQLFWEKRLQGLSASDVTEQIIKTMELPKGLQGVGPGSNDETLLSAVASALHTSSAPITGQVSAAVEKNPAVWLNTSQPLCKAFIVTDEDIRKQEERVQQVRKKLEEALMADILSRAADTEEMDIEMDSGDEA
TDP2 absorb: blocks human TDP2 phosphodiesterase activity; recombinant TDP2, T5PNP hydrolysis, p-nitrophenol absorbance 415 nm; inhibition, % at 12.8 µM; O95551; actives 0.34% (n = 370,000);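 active = inhibition above the mean of all tested compounds plus 3 SD, set per campaign, cut at about 25% in these data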
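Assay system: recombinant human TDP2 / Reagent: T5PNP substrate at 5 mM, a TopII-DNA adduct mimic / Measured by: epi absorbance from released p-nitrophenol / Evaluation: % inhibition relative to enzyme-containing and enzyme-free wells / Control set: enzyme-free and DMSO wells / Replicates: each compound tested once, singlicate / Schedule: enzyme reaction with compound for 2 h at 37 °C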
UHRF1 binding: blocks human UHRF1 binding to methylated DNA. Q96T88. actives 0.75% (n = 370,000). AID 687016. UHRF1 binding to methylated oligo, TR-FRET. inhibition, % at 4.4 µM; in the data active = inhibition above about 21%;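 also: UHRF1 SRA domain binding a hemimethylated CpG hairpin DNA probe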
NSD2 HMT inh: NSD2 (human) methyltransferase inhibition; O96028; inhibition, % at 12.5 µM; actives 0.54% (n = 310,000); NSD2 peptide methylation, AlphaScreen, 120 min; in the data active = inhibition above about 50%
A number is an active result.

For CCC(=O)OC1(C)C(=O)C=C2C=C(CCCC(=O)OC)OC=C2C1=O (stereo not drawn) the results were Casp6 inh inactive, LEDGF integ inh 16, MBD2 inh inactive, TDP2 absorb inactive and UHRF1 binding inactive.
`CCc1ccc(NC(=O)C(C)Sc2nc(-c3ccco3)c(C#N)c(=O)[nH]2)cc1` (stereo not drawn) gave Casp6 inh 46, LEDGF integ inh inactive, MBD2 inh inactive, TDP2 absorb inactive, UHRF1 binding inactive and NSD2 HMT inh inactive.
`CNC[C@@H]1OCCCC[C@H](C)Oc2ccc(NS(=O)(=O)c3cn(C)cn3)cc2C(=O)N([C@@H](C)CO)C[C@H]1C` gave Casp6 inh inactive.
For COc1ccccc1N1CCN(C(=O)COc2cc(C)cc(C)c2)CC1 the results were Casp6 inh inactive, LEDGF integ inh inactive, MBD2 inh inactive, TDP2 absorb inactive and UHRF1 binding 27.5.
CCN1[C@@H]2c3ccc(-c4ccc(F)cc4)c(=O)n3C[C@@H]2[C@@H](CO)[C@@H]1C(=O)OC was read as Casp6 inh inactive.
CC1CCN(S(=O)(=O)N2CCCC(C(=O)NCc3ccccc3Cl)C2)CC1 (stereo not drawn) was read as Casp6 inh inactive, LEDGF integ inh inactive, MBD2 inh inactive, TDP2 absorb inactive, UHRF1 binding inactive and NSD2 HMT inh inactive.
CCOc1ccccc1N1CCN(Cc2ccc(OC)c(OC)c2)CC1 was read as LEDGF integ inh inactive, MBD2 inh inactive, TDP2 absorb inactive, UHRF1 binding 23 and NSD2 HMT inh inactive.
`CCS(=O)(=O)N1CCCCN2[C@H](CO)[C@H](c3ccc(-c4cccc(C#N)c4)cc3)[C@H]2C1` gave Casp6 inh inactive.
Screening CN(C)CCNC(=O)c1cccc(S(=O)(=O)Nc2ccccc2F)c1 returned Casp6 inh 48.7, LEDGF integ inh inactive, MBD2 inh inactive, TDP2 absorb inactive, UHRF1 binding inactive and NSD2 HMT inh inactive.
O=C(c1cccc(S(=O)(=O)Nc2ccccc2Cl)c1)N1CCN(c2ccccc2O)CC1 was read as Casp6 inh inactive, LEDGF integ inh inactive, MBD2 inh inactive, TDP2 absorb inactive, UHRF1 binding 21 and NSD2 HMT inh inactive.
`Cc1ccc(N(C)S(=O)(=O)c2nnc(NC(=O)c3ccco3)s2)cc1` gave Casp6 inh inactive, LEDGF integ inh inactive, MBD2 inh inactive, TDP2 absorb inactive, UHRF1 binding inactive and NSD2 HMT inh inactive.
O=c1c(OC2OC(CO)C(O)C(O)C2O)c(-c2ccc(O)c(O)c2)oc2cc(O)cc(O)c12 (stereo not drawn) was read as Casp6 inh inactive, LEDGF integ inh 70, MBD2 inh inactive, TDP2 absorb inactive and UHRF1 binding inactive.
`O=C(c1ccccc1)N1Cc2ccccc2[C@H]2OC(c3ccc(OCCCO)cc3)=N[C@@]2(CCS(=O)(=O)c2ccccc2)C1=O` gave Casp6 inh inactive.
Screening CCOc1ccc(NC(=O)CN(C)C(=O)c2ccccc2Cc2ccccc2)cc1OCC returned Casp6 inh inactive, LEDGF integ inh inactive, MBD2 inh inactive, TDP2 absorb inactive, UHRF1 binding 21 and NSD2 HMT inh inactive.
`CC(Sc1nc2cc([N+](=O)[O-])ccc2n1-c1cccc(C(F)(F)F)c1)C(=O)NC(N)=O` (stereo not drawn) gave Casp6 inh inactive, LEDGF integ inh inactive, MBD2 inh inactive, TDP2 absorb inactive, UHRF1 binding 95 and NSD2 HMT inh inactive.
Screening CCC(=O)N1CCC2(CC1)CN(C(=O)Nc1ccc(F)cc1)[C@@H](CO)c1c2c2ccc(OC)cc2n1C returned Casp6 inh inactive.
`C[C@@H]1CN([C@@H](C)CO)C(=O)c2c(c3ccccc3n2C)-c2ccccc2CO[C@H]1CN(C)C(=O)Nc1ccc(-c2ccccc2)cc1` gave Casp6 inh inactive.
C/C=C/c1ccc([C@@H]2[C@H](CO)N(C(=O)CN(C)C)C23CN(C(=O)C2CCCC2)C3)cc1 was read as Casp6 inh inactive.
Screening Cc1cc[n+](-c2[nH]c(=O)sc2/C=N/NC([S-])=Nc2ccccc2)cc1 returned Casp6 inh 41, LEDGF integ inh inactive, MBD2 inh inactive, TDP2 absorb inactive, UHRF1 binding inactive and NSD2 HMT inh inactive.
Screening O=C(C[C@@H]1C[C@H]2c3cc(NS(=O)(=O)c4ccc(F)cc4)ccc3O[C@H]2[C@H](CO)O1)NCc1ccc(Oc2ccccc2)cc1 returned Casp6 inh inactive.
Screening O=C(CCCC(=O)NC1CCCC1)NC1CCCC1 returned LEDGF integ inh inactive, MBD2 inh inactive, TDP2 absorb inactive, UHRF1 binding inactive and NSD2 HMT inh inactive.
`C[C@@H]1CN([C@@H](C)CO)C(=O)c2ccccc2-c2ccccc2CO[C@@H]1CN(C)C(=O)Nc1ccnc(N2CCOCC2)c1` gave Casp6 inh inactive.
For CCCNc1nc(Cl)nc(Nc2ccc(Cl)cc2)n1 the results were Casp6 inh inactive, LEDGF integ inh inactive, MBD2 inh inactive, TDP2 absorb inactive, UHRF1 binding inactive and NSD2 HMT inh inactive.
Screening O=C(O)CSc1cc(C(=O)c2ccccc2O)cn2c(=O)c3c(-c4ccccc4)csc3nc12 returned Casp6 inh 39, LEDGF integ inh inactive, MBD2 inh inactive, TDP2 absorb inactive and UHRF1 binding inactive.
Screening Cc1nc(C/C(=N\N)c2ccc(O)cc2O)cs1 returned Casp6 inh inactive, LEDGF integ inh inactive, MBD2 inh inactive, TDP2 absorb inactive, UHRF1 binding inactive and NSD2 HMT inh inactive.
Screening COc1ccc(-c2ccc(C(=O)NCC(C)C)c3occc23)c(C)c1 returned Casp6 inh inactive, LEDGF integ inh inactive, MBD2 inh inactive, TDP2 absorb inactive, UHRF1 binding 49.0 and NSD2 HMT inh inactive.
Screening O=Cc1cscc1[B-](F)(F)F returned Casp6 inh 66, LEDGF integ inh inactive, MBD2 inh inactive, TDP2 absorb inactive and UHRF1 binding inactive.
`CCOc1ccc(CNC(=O)CCc2cn(C)c3ccccc23)cc1OC` gave Casp6 inh inactive, LEDGF integ inh inactive, MBD2 inh inactive, TDP2 absorb inactive, UHRF1 binding 58.6 and NSD2 HMT inh inactive.
`C[C@H]1CN([C@@H](C)CO)C(=O)Cc2cc(NC(=O)NC3CCCCC3)ccc2O[C@H]1CN(C)Cc1ccc(-c2ccccc2)cc1` gave Casp6 inh 42.
Cc1ccc(S(=O)(=O)N[C@H]2C=C[C@H](CC(=O)N3CCC(Cc4ccccc4)CC3)O[C@@H]2CO)cc1 was read as Casp6 inh inactive.
COc1ccccc1CNc1nc(Nc2ccccc2-n2cccn2)c2sccc2n1 was read as Casp6 inh 43, LEDGF integ inh inactive, MBD2 inh inactive, TDP2 absorb inactive, UHRF1 binding inactive and NSD2 HMT inh inactive.
